T cruzi inh: blocks replication of Trypanosoma cruzi; inhibition, % (no concentration beside the values); T. cruzi beta-gal in NIH3T3, luminescence, 90 h; hit rate 1.4% among 300,000; AID 1885;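 active = mean inhibition across valid replicates above about 55%, limit read from the data; inconclusive = mean below that limit but half or more replicates reach it; inactive = mean below it, under half of replicates reach it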;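 note: signal also drops with host cell toxicity which is not excluded here; higher percent means less beta-gal luminescence so fewer parasites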
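Assay system: NIH/3T3 fibroblasts plus reporter T. cruzi. Amount: NIH/3T3 cells, 5,000 per well. Buffer or medium: DMEM, 2% fetal bovine serum. Doses: compound pinned at 50 nL/well, DMSO. Schedule: ≥90 h infection period, 3 h prior cell attachment. Signal: luminescent β-galactosidase signal after 60 min lysis. Read-out: parasite load inhibition, %.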
HIF activator: HIF pathway transcriptional activation; U2OS HRE-luciferase reporter, luminescence; normalized: DMSO 0%, desferrioxamine 100%; activation, % at 7.5 µM (by protocol); hit rate 0.32% among 300,000; AID 1910;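 active = mean activation of at least 10% of the iron chelator positive control signal, with at least half of replicates also reaching 10%; inconclusive = mean and replicate majority disagree about reaching 10%; inactive = mean and most replicates under 10%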
AI-2 QS modul: modulates the Vibrio harveyi AI-2 quorum sensing system | Vibrio harveyi JMH597 AI-2 luminescence/OD600 ratio, 9 h; active compounds read low; strain lacks LuxN and CqsS sensors; 0 = neutral-control median | AID 2094 | activity change, % at 7.5 µM | hit rate 0.4% among 300,000; in the data active = activity change below about -75%, passing the limit was not always enough; inconclusive = no clear call, values can overlap the other calls;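 note: luminescence divided by OD600 gain over 9 h not by final OD600 alone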
ARNT-TACC3 inh: disrupts binding between human ARNT and TACC3. hit rate 0.66% among 390,000. AID 623870. AlphaScreen His-ARNT PAS-B/GST-TACC3 binding, luminescence; TACC3 fragment carries E629A point mutation. inhibition, % at 9.99 µM;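 active = mean inhibition of replicates at least 50% and at least half of replicates each reaching 50%; inconclusive = half or more replicates reach 50% but mean below 50%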
Of the large screens only hits and unclear results are named; the others gave an inactive call. In the library only some 2% were active in any assay of this set; here they are far more common.

Cc1noc(C)c1NC(=O)N(C)C[C@@H]1Oc2c(NC(=O)Nc3ccc4c(c3)OCO4)cccc2C(=O)N([C@H](C)CO)C[C@H]1C	none (no result: T cruzi inh, HIF activator, AI-2 QS modul)
O=c1[nH]c(/C=C\c2cccc(O)c2)nc(O)c1[N+](=O)[O-]	none
C[C@@H]1CN([C@H](C)CO)C(=O)CCCn2cc(nn2)CO[C@H]1CN(C)C	none (no result: T cruzi inh, HIF activator, AI-2 QS modul)
CCOc1ccc2oc(C(=O)NC3CCN(Cc4ccccc4)CC3)c(C)c2c1	T cruzi inh 61
COCc1nnc(NC(=O)c2cc(Cl)ccc2OC)s1	HIF activator 877
C[C@H](CO)N1C[C@H](C)[C@H](CN(C)C(=O)CC2CC2)Oc2cc(C#C[C@@H](C)O)ccc2S1(=O)=O	none (no result: T cruzi inh, HIF activator, AI-2 QS modul)
COc1ccc(NC(=O)N(C)C[C@@H]2OCCCC[C@@H](C)Oc3ccc(NC(=O)NC(C)C)cc3C(=O)N([C@@H](C)CO)C[C@H]2C)cc1	none (no result: T cruzi inh, HIF activator, AI-2 QS modul)
CO[C@@H]1CN(C)C(=O)c2cc(NC(=O)NC(C)C)ccc2OC[C@H](C)N(Cc2ccccn2)C[C@@H]1C	none (no result: T cruzi inh, HIF activator, AI-2 QS modul)
C[C@H](CO)N1C[C@H](C)[C@@H](CN(C)S(=O)(=O)c2cn(C)cn2)OCCCC[C@H](C)Oc2ccc(NS(C)(=O)=O)cc2C1=O	none (no result: T cruzi inh, HIF activator, AI-2 QS modul)
COc1ccc(-c2cnc3c(c2)C(=O)N([C@H](C)CO)C[C@H](C)[C@@H](CN(C)S(C)(=O)=O)O3)cc1	none (no result: T cruzi inh, HIF activator, AI-2 QS modul)
Cc1sc(N/N=C/C=C/c2ccccc2)nc1-c1ccccc1	T cruzi inh 55
CN(C)CC#Cc1ccc([C@@H]2[C@H](CO)N3CCCCN(C(=O)C4CCCC4)C[C@@H]23)cc1	none (no result: T cruzi inh, HIF activator, AI-2 QS modul)
Cc1ccc(C2=NS(=O)(=O)N(C)C(C(=O)NC3CCCC3)=C2)cc1	HIF activator 31
COc1ccc(/C=C/c2nc3ccccc3n2Cc2ccccc2OC)cc1	T cruzi inh 56
O=C(N[C@@H]1CC[C@@H](CCNS(=O)(=O)c2ccccc2Cl)O[C@H]1CO)c1ccccc1	none (no result: T cruzi inh, HIF activator, AI-2 QS modul)
CC(=NNC(=O)c1ccncc1)c1ccc(O)cc1O	ARNT-TACC3 inh 85 (no result: T cruzi inh, HIF activator, AI-2 QS modul)
O=[N+]([O-])c1ccc(/C=N/N2CCN(c3ccncc3S(=O)(=O)N3CCCCC3)CC2)cc1	none
Cc1cc(C)c(S(=O)(=O)N2CCN(c3ccc([N+](=O)[O-])c(-n4nc(C)cc4C)c3)CC2)c(C)c1	T cruzi inh 61
O=C(c1cc(-c2ccccc2)nc2ccccc12)N1N=C(C(F)F)CC1(O)C(F)F (stereo not given)	none
COc1ccc([N+](=O)[O-])cc1NC(=O)COC(=O)C1CC1	T cruzi inh 56
CCOc1ccc(NC(=O)COc2ccccc2C(=O)NCc2ccccc2)cc1	none (no result: T cruzi inh, HIF activator, AI-2 QS modul)
Cc1cc(Br)ccc1OCCCCN1CCCCC1	T cruzi inh 64
COc1ccnc(CSC(N)=Nc2ccccc2OC)c1	ARNT-TACC3 inh 62
CCOc1ccc(N=c2cc(-c3ccc(OC)cc3)oc3ccccc23)cc1	T cruzi inh 57
CC(C)NC(=O)N(C)C[C@@H]1OCCCC[C@H](C)Oc2ccc(NS(=O)(=O)c3cccs3)cc2C(=O)N([C@@H](C)CO)C[C@@H]1C	none (no result: T cruzi inh, HIF activator, AI-2 QS modul)
Cc1noc(C)c1NC(=O)Nc1cccc2c1O[C@@H](CN(C)C(=O)NC(C)C)[C@H](C)CN([C@H](C)CO)C2=O	none (no result: T cruzi inh, HIF activator, AI-2 QS modul)
COc1ccc(-c2cn(CC[C@H]3CC[C@H](NC(=O)Cc4ccccn4)[C@@H](CO)O3)nn2)cc1	none (no result: T cruzi inh, HIF activator, AI-2 QS modul)
C[C@@H]1CN([C@@H](C)CO)C(=O)c2cccc(NS(=O)(=O)c3cccs3)c2O[C@@H]1CN(C)S(=O)(=O)c1cccs1	none (no result: T cruzi inh, HIF activator, AI-2 QS modul)
CN(C)CC(=O)N[C@H]1C=C[C@@H](CC(=O)NCc2ccc(Cl)cc2)O[C@@H]1CO	none (no result: T cruzi inh, HIF activator, AI-2 QS modul)
Clc1cccc(-c2ccc(CNCc3ccccn3)o2)c1	ARNT-TACC3 inh 74
COc1ccc(/C(=N/Nc2ncnc3ccccc23)C(=O)O)cc1	ARNT-TACC3 inh 60
COc1ccc(NC(=O)N(C)C[C@@H]2OCCCC[C@@H](C)Oc3ccc(NC(=O)Nc4ccc5c(c4)OCO5)cc3C(=O)N([C@@H](C)CO)C[C@H]2C)cc1	none (no result: T cruzi inh, HIF activator, AI-2 QS modul)
O=c1ccc(-c2ccc(S(=O)(=O)NCC3CCN(Cc4ccccc4F)CC3)s2)n[nH]1	ARNT-TACC3 inh 50
COc1ccc(-c2cc(C3CCN(c4cc(Cl)nc(N)n4)CC3)[nH]n2)cc1	none
CC(C)(C)c1cc(Cl)c(O)c(NC(=S)NC(=O)c2cccnc2)c1	T cruzi inh 70
CN1CCN(C(=O)C[C@@H]2C=C[C@@H](NC(=O)c3ccc4c(c3)OCO4)[C@H](CO)O2)CC1	none (no result: T cruzi inh, HIF activator, AI-2 QS modul)
Cc1cccc(C)c1NC(=O)CSc1nnc(-c2cccnc2)o1	none
N#C/C(=C/c1ccc(N2CCCCCC2)o1)c1cccc(F)c1	T cruzi inh 66
CCCC(=O)Nc1ccc2c(c1)C(=O)N(C)C[C@@H](OC)[C@H](C)CN(C(=O)CC1CC1)[C@@H](C)CO2	none (no result: T cruzi inh, HIF activator, AI-2 QS modul)
O=C(CNC(=O)c1ccccc1)N/N=C/c1ccc([N+](=O)[O-])o1	T cruzi inh 59 (no result: ARNT-TACC3 inh)
CNC[C@@H]1Oc2ccc(NC(=O)C3CC3)cc2C(=O)N([C@H](C)CO)C[C@H]1C	none (no result: T cruzi inh, HIF activator, AI-2 QS modul)
COc1ccc(C(=O)c2ccc([N+](=O)[O-])cc2Cl)cc1	T cruzi inh 60
CC(C)c1ccc(NC(=O)CCc2ccccc2)cc1	HIF activator 12
Cc1ccc(S(=O)(=O)Nc2ccc3c(c2)C(=O)N([C@H](C)CO)C[C@@H](C)[C@H](CN(C)C(=O)Nc2ccc4c(c2)OCO4)OCCCC[C@@H](C)O3)cc1	none (no result: T cruzi inh, HIF activator, AI-2 QS modul)
Cc1ccc(NC(=O)c2cc(N3C(=O)C=CC3=O)ccc2N2CCOCC2)cc1	T cruzi inh 59
COc1ccc(C2C=C(c3ccc(Br)s3)Nc3ncnn32)cc1OC (stereo not given)	none (no result: ARNT-TACC3 inh)
Nc1ccc(S(=O)(=O)NNC(=O)C(=O)NNc2ccccc2)cc1	T cruzi inh 67
CN1C(=O)c2cc(NC(=O)c3ccccc3F)ccc2OC[C@H]2O[C@H](CC(=O)NCc3ccc4c(c3)OCO4)CC[C@@H]21	none (no result: T cruzi inh, HIF activator, AI-2 QS modul)
CCOc1ccc(C(=O)CCNC(Cc2cnc[nH]2)C(=O)O)cc1 (stereo not given)	ARNT-TACC3 inh 61
C=CCNC(=O)CSc1nc2ccccc2c(=O)n1CCc1ccc(OC)c(OC)c1	none
CCCCSC1(SCCCC)N=C(N)C2(C#N)C(c3ccccc3)NC(C)=CC12C#N (stereo not given)	ARNT-TACC3 inh 56
COCC#Cc1ccc2c(c1)O[C@H](CN(C)C(=O)Nc1ccccc1F)[C@H](C)CN([C@H](C)CO)S2(=O)=O	none (no result: T cruzi inh, HIF activator, AI-2 QS modul)
C[C@H]1CN([C@@H](C)CO)C(=O)c2cccc(NC(=O)Nc3ccccc3)c2O[C@@H]1CN(C)CC1CCCCC1	none (no result: T cruzi inh, HIF activator, AI-2 QS modul)
O=C(N/N=C/c1cc([N+](=O)[O-])ccc1O)c1cccc2cc[nH]c12	T cruzi inh 57, HIF activator 27
CN1/C(=C/C(=S)NC(=O)C2(C)CC2(Cl)Cl)C(C)(C)c2ccccc21 (stereo not given)	T cruzi inh 55, ARNT-TACC3 inh 48
COc1ccc(C(=O)CC(=O)Nc2ccc([N+](=O)[O-])cc2)cc1	AI-2 QS modul -90
O=C(CCl)Nc1cccc(Oc2ccccc2)c1	T cruzi inh 56
O=c1c(Cl)c(Cl)cnn1Cc1nnc(-c2ccccc2Br)o1	T cruzi inh 57
COc1ccc(NC(=O)Nc2ccc3c(c2)C(=O)N([C@H](C)CO)C[C@@H](C)[C@H](CN(C)Cc2ccc(-c4ccccc4)cc2)O3)cc1	none (no result: T cruzi inh, HIF activator, AI-2 QS modul)
COc1cccc(S(=O)(=O)N(C)C[C@@H]2Oc3ncccc3C(=O)N([C@H](C)CO)C[C@@H]2C)c1	none (no result: T cruzi inh, HIF activator, AI-2 QS modul)
COCC(=O)Nc1ccc2c(c1)[C@H]1C[C@@H](CC(=O)NCc3ccc(OC)cc3)O[C@@H](CO)[C@H]1O2	none (no result: T cruzi inh, HIF activator, AI-2 QS modul)
Cn1c(C(=O)OC(C(=O)NC2CCCC2)c2cccnc2)cc2sccc21 (stereo not given)	T cruzi inh 65

Screening data from PubChem.
